Test results reported in PubChem BioAssay AID449763 (Sanford-Burnham Center for Chemical Genomics, 2010).
The whole screen tested about 330,000 compounds, of which about 1,100 (0.33%) were called active.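 The calls were made as follows: active = at 10 µM dose, activation of 40% or more, normalized to positive control; inactive = the rest.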 The full list was thinned out, with actives kept by preference.

Experiment: PERK-eIF2a-CHOP pathway stimulators – cell-based, CHO-CHOP luciferase reporter, luminescence, uHTS, primary screen (AID 449763);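 also: 100% = tunicamycin at 10 µg/mL and 0% = DMSO alone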
Conditions: UPR activation, at 10 µM, hits give high values, percent of tunicamycin response over DMSO baseline
Method in brief: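 Assay system: CHO-CHOP cells, stable luciferase reporter of PERK-eIF2a-CHOP signalling / Buffer or medium: F12 plus 10% serum / Compound dosing: one dose, 10 µM in 0.5% DMSO / Times: 6 h compound treatment, 37 °C / Technique: luciferase luminescence / Read-out: % reporter activation, DMSO baseline versus tunicamycin full activation / Benchmarks: tunicamycin and DMSO controls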

SMILES | activation
Cc1cc(C(=O)CCl)c(C)n1CC1COc2ccccc2O1 (stereo not drawn) | 174% (active)
COCCSc1nnc(NC(=O)CCS(=O)(=O)Cc2ccccc2)s1 | -0.572% (inactive)
Cc1cccnc1NC(=O)Cn1c(=O)oc2ccccc21 | -1.26% (inactive)
Cc1cc2c(cc1S(=O)(=O)NCc1ccc(Cl)cc1)OCC(=O)N2 | -0.754% (inactive)
COc1ccc(/C=N/N=C2/C(=O)Nc3ccccc32)cc1O | 10.4% (inactive)
COc1ccc(NC(=O)C(CC(C)C)NC(=O)C2CCC(C)CC2)cc1 (stereo not drawn) | 0.903% (inactive)
COc1ccc(C(=O)NCC(=O)N/N=C/c2cccnc2)cc1 | 2.52% (inactive)
CSCCNCc1cn(-c2ccc(F)cc2F)nc1-c1ccccc1C | -1.15% (inactive)
O=C(CN1CCN(S(=O)(=O)c2cc(Cl)ccc2Cl)CC1)c1ccc(O)c(O)c1 | 95.7% (active)
O=C1C=CC(=O)N1c1ccc(N2CCCCC2)cc1 | 44.6% (active)
Cc1ccc2oc(=O)c3cnn(CC(=O)N(Cc4ccco4)C4CCCCC4)c3c2c1 | 0.347% (inactive)
Cc1ccc(CCCOC(=O)C[N+]2(C)CCCC2)cc1 | 1.65% (inactive)
Cc1cc(C)nc(SCC(=O)N(C)C)n1 | -0.00178% (inactive)
O=C(CN1C(=O)c2cccnc2Oc2ccc(Cl)cc21)Nc1ccc(F)cc1 | 1.1% (inactive)
Cc1cc(C)n(-c2ccc(NC(=O)C3CCCCN3C(=O)c3cccs3)cc2)n1 (stereo not drawn) | -0.0869% (inactive)
Fc1ccccc1/C=C1\CCCC2=C1Nc1ncnn1C2c1ccccc1F (stereo not drawn) | 90.9% (active)
CCc1noc(C)c1C(=O)N1CCCSC1=Nc1ccccc1OC | 2.57% (inactive)
COCCOC(=O)c1c(C)oc2cc(Br)c(OCC(N)=O)cc12 | 0.018% (inactive)
O=C(NCC12CC3CC(C1)CC(CNC(=O)N1CCCC1)(C3)C2)N1CCCC1 | -2.08% (inactive)
COc1ccccc1CNS(=O)(=O)c1cc2c3c(c1)CCC(=O)N3CCC2 | 2.93% (inactive)
Oc1c(CN2CCN(c3ccc(F)cc3)CC2)cc(Cl)c2cccnc12 | 415% (active)
COc1ccc(CN2C(=O)CN=C2Nc2ccc(C)cc2C)cc1 | 1.91% (inactive)
CCOC(=O)CN(C(=O)CN1CCOCC1)c1ccc(Br)cc1 | -1.27% (inactive)
Cc1ccc(OCC(=O)Nc2ccc(NC(=O)c3cccs3)cc2)c(C)c1 | 0.176% (inactive)

SMILES | activation
O=C1CCN(C(=O)Nc2ccccc2)N1 | -2.23% (inactive)
COc1ccccc1/C=N/N1CCN(Cc2ccccc2Cl)CC1 | -0.532% (inactive)
COc1cccc(CNC(=O)c2cccnc2Sc2ccc(Cl)cc2)c1 | 0.384% (inactive)
CCCC(=O)Nc1ccc(C(=O)N/N=C/c2ccc[nH]2)cc1 | -0.0357% (inactive)
Cn1c(SCc2ccc(F)cc2)nnc1-c1ccncc1 | 1.85% (inactive)
Cc1ccc(C2NC(=S)NC3=C2N2CCC3CC2)cc1 (stereo not drawn) | -2.03% (inactive)
COCCNc1nc(-n2nc(C)cc2C)nc2sc3c(c12)CCCC3 | 45.9% (active)
COc1c(C)cc(C(=O)C2CCCN(S(=O)(=O)c3c(C)noc3C)C2)cc1C (stereo not drawn) | 3.35% (inactive)
Cc1ccc(NC(=O)C(=O)NCc2ccc(/C=N/NC(=O)c3c(C)nc4cc(C)ccn34)o2)cc1 | 4.97% (inactive)
CCOc1ccc(N2C(=O)CC(N(O)c3ccccc3)C2=O)cc1 (stereo not drawn) | 185% (active)
S=C1SCN(CCN2CCOCC2)CN1Cc1ccccc1 | 129% (active)
O=C(N/N=C/c1cccnc1)c1ccc(NC(=O)c2ccc(F)cc2)cc1 | 1.11% (inactive)
O=[N+]([O-])c1ccccc1S(=O)(=O)Nc1cccc2cccnc12 | 428% (active)
CCN(CC(=O)Nc1cccc(S(=O)(=O)N2CCCCC2)c1)Cc1ccccc1 | -0.441% (inactive)
N#CCN(C(=O)COC(=O)C1CC2CCCC(C1)C2=O)c1ccccc1 (stereo not drawn) | -1.48% (inactive)
CCOC(=O)CCNC(=O)N1CCCC(C(=O)c2ccccc2SC)C1 (stereo not drawn) | 1.02% (inactive)
C[C@H](CO)N1C[C@H](C)[C@@H](CN(C)C(=O)NC2CCCCC2)Oc2ccc(NC(=O)c3ccncc3)cc2C1=O | 2.08% (inactive)
Cc1cccc(NC(=O)CSC(N)=O)c1C | -0.357% (inactive)
COc1ccc(-c2cc(-c3ccc(N)cc3)nc(N)c2C#N)cc1OC | -0.472% (inactive)
CCOC(=O)c1cnc(Nc2nc3ccccc3o2)nc1CSC(=S)N1CCCCC1 | 152% (active)
CCCC1CC(C)(C(=O)Cn2[nH]c(=O)ccc2=O)OC1=O (stereo not drawn) | 1.35% (inactive)
CCOc1cc(N2CCOCC2)c(OCC)cc1NC(=O)C1=NN(c2cccc(C)c2)C(=O)CC1 | 1.02% (inactive)
COc1cc(N=Cc2c(O)c3ccccc3oc2=O)c(OC)cc1Cl | 3.5% (inactive)
CCOc1ccc(Br)cc1CSC(=N)N | 0.704% (inactive)

SMILES | activation
O=C1Nc2cc(Cl)c(Cl)cc2N(O)N1c1ccccc1Cl | 0.176% (inactive)
COc1ccccc1/C=N\Nc1cc(C)nc(-n2nc(C)cc2C)n1 | 80.6% (active)
COc1ccc(Nc2cc(C)nc(-n3nc(C)cc3C)n2)cc1 | 62.8% (active)
O=S(=O)(c1ccccc1)N(Cc1cccc(F)c1)c1ccccc1 | -1.78% (inactive)
COC(=O)C(=Nc1ccccc1)/C(C(=O)C(=O)N(C)c1ccccc1)=C(\O)c1ccc(Cl)cc1 | 0.244% (inactive)
COc1cnc(-c2ccccn2)nc1Oc1ccc(C(C)(C)C)cc1 | 3.2% (inactive)
N#Cc1ccsc1NC(=O)CN1CCN(S(=O)(=O)c2cc(Cl)ccc2Cl)CC1 | -1.62% (inactive)
Cc1ccc(C)c(S(=O)(=O)N2CCN(c3ncnc4sccc34)CC2)c1 | 5.68% (inactive)
Oc1cc2c(cc1O)CN(C(=S)NCCc1ccc(Cl)cc1)CCC2 | 58.3% (active)
CC(=O)c1sc(N/N=C\c2ccc(C)cc2)nc1C | 5.8% (inactive)
CSc1nc(-c2ccccc2)nc(C(Cl)Cl)n1 | 46.2% (active)
COc1cc(CC(=O)N/N=C/c2ccccc2)c([N+](=O)[O-])cc1OC | 0.0789% (inactive)
Nc1nc(COC(=O)CCC(=O)c2ccc(Cl)cc2)nc(Nc2ccccc2)n1 | 0.238% (inactive)
O=C(NNc1cc(Cl)ccc1Cl)c1cccnc1Cl | 0.393% (inactive)
Cc1ccccc1CN(c1ccc(C(=O)NCC2CCCO2)cc1)S(C)(=O)=O (stereo not drawn) | -1.43% (inactive)
O=C(NCCCn1ccnc1)C(=O)c1cn(CC(=O)N2CCCCCC2)c2ccccc12 | 1.32% (inactive)
CC(C)CNc1ncnc2c1cnn2Cc1ccc(Cl)cc1 | 2.5% (inactive)
CC(C)NC(=S)N1CCN(S(C)(=O)=O)CC1 | 0.831% (inactive)
Cc1ccc(CNC(=O)COC(=O)C2CCC2)cc1 | 0.475% (inactive)
COc1ccc(C2=NOC(Cn3nc(C(=O)NCc4ccc5c(c4)OCO5)cc3-c3ccccc3)C2)cc1 (stereo not drawn) | 0.69% (inactive)
O=C(/C(=C/c1cccc(Cl)c1)c1nc2ccccc2[nH]1)c1ccccc1 | 349% (active)
Brc1ccc2c(c1)[C@H]1OCC[C@H]1[C@@H](c1cccs1)N2 | -1.2% (inactive)
O=C(COc1ccccc1O)NC1CCCC1 | 3.04% (inactive)
CN(C)Cc1c(C#N)c2ccccc2n1C | -0.172% (inactive)

SMILES | activation
C/C(=N\NC(=O)c1cccc(N2CCCC2=O)c1)c1ccc(N)cc1 | 1.34% (inactive)
COc1ccc(C(=O)NC2CC(C)(C)NC(C)(C)C2)cc1OC | 0.193% (inactive)
Cc1ccc(-c2nnc(-c3ccc(NC(=O)c4cccs4)cc3)o2)cc1 | 325% (active)
CCCCn1nc(C(=O)N2CCc3ccccc32)c2ccccc2c1=O | -1.34% (inactive)
C(=N/Nc1cc(N2CCOCC2)nc(N2CCOCC2)n1)/c1ccccc1 | 4.25% (inactive)
COc1ccc(/C=N/Nc2cc(N3CCOCC3)nc(C)n2)c(OC)c1 | 8.25% (inactive)
COc1cc(CC(=O)Nc2nc(-c3ccc(F)c(F)c3)cs2)cc(OC)c1OC | 6.97% (inactive)
COc1ccc(CNc2ncnc3ccccc23)cc1 | 5.16% (inactive)
COc1ccc(OC)c(S(=O)(=O)n2c([N+](=O)[O-])cnc2C)c1 | -0.979% (inactive)
CC1=CC(C)(C)Nc2ccc(OC(=O)C(Cc3ccccc3)N3C(=O)C4CCCCC4C3=O)cc21 (stereo not drawn) | -1.34% (inactive)
Cc1nn(CC(=O)NCC2CCCO2)c(=O)c2cc3ccccc3n12 (stereo not drawn) | -0.347% (inactive)
Oc1c(CN2CCCC2)cc(COCc2ccccc2)c2cccnc12 | 37.6% (inactive)
COC(=O)c1ccc(C(=O)Nc2cc(Cl)ccc2Cl)cc1NC(=O)c1ccccc1C | 49.7% (active)
Cc1ccc(Oc2cnn(-c3ccccc3)c(=O)c2Br)cc1 | 2.08% (inactive)
Cc1[nH]n(-c2ccccc2)c(=O)c1CCOC(=O)c1ccc(C(F)(F)F)cc1 | -0.83% (inactive)
CC(=O)Nc1ccc(NC(=O)C(C)OC(=O)c2ccccc2C(=O)c2ccc(Cl)c([N+](=O)[O-])c2)cc1 (stereo not drawn) | 12.1% (inactive)
N#Cc1ccc(Oc2ccc(C(F)(F)F)cc2NC(=O)c2ccc(F)cc2)cc1 | -0.147% (inactive)
CC(=O)c1ccc(NC(=O)c2ccc(-n3cncn3)c([N+](=O)[O-])c2)cc1 | 2.02% (inactive)
CC(=O)Nc1ccc(NC(=O)COC(=O)c2ccccc2C(=O)c2ccccc2)cc1 | 1.65% (inactive)
CCCCCCC(=O)N(O)C1CC(=O)N(c2ccccc2)C1=O (stereo not drawn) | 1.5% (inactive)
CCOc1ccc2nc(Cl)c(C3CC(c4ccccc4)=NN3C(=O)c3cccs3)cc2c1 (stereo not drawn) | 85.3% (active)
